Source: ChEMBL document CHEMBL5649170, “Sustained microglial depletion with CSF1R inhibitor impairs parenchymal plaque development in an Alzheimer's disease model” (Nat Commun, 2019)
Active and inactive are the calls of the source. The rule behind the calls is not given here.

Assays:
[1] = Drug concentration in 5XFAD mouse plasma at 75 ppm administered as rodent chow starting from 1.5 months and measured after 5 months; type: ADME, cell-free; details: route po, time 3.5 months
Procedure, shortened: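 WT or 5xFAD mice were fed PLX3397 in AIN-76A chow at 600 ppm or 75 ppm from 1.5 to 5 months of age. Terminal brain and plasma drug concentrations were determined at study end.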

[2] = molecular target: Tyrosine-protein kinase Lyn (Homo sapiens, UniProt P07948); experiment: Inhibition of LYN_B (unknown origin)
[3] = tested on: Mus musculus; experiment: Antialzheimer activity in 5XFAD mouse assessed as percent change in claudin-5 intensity of Thio-S negative thalamus at 1200 ppm administered as rodent chow starting from 1.5 months and measured after 4 months by immunolabeling analysis relative to control; type: functional; details: route po, time 2.5 months, 1825 h
[4] = molecular target: Proto-oncogene tyrosine-protein kinase receptor Ret (Homo sapiens, UniProt P07949, V804L); experiment: Inhibition of RET V804L mutant (unknown origin)
[5] = molecular target: cAMP-dependent protein kinase catalytic subunit PRKX (Homo sapiens, UniProt P51817); experiment: Inhibition of PRKX (unknown origin)
[6] = Effect on Itgax gene expression in wild type mouse cortex at 1200 ppm administered as rodent chow starting from 1.5 months and measured after 7 months by RNA-Seq analysis (reference value: 0.069 to 0.218 RPKM); type: functional; details: route po, time 5.5 months, 4015 h
[7] = Ratio of drug concentration in brain to plasma in mouse at 300 ppm administered as rodent chow for 14 days; type: ADME, cell-free; details: route po, time 14 day, read-out: BPR
[8] = tested on: Mus musculus; experiment: Prevention of Apc gene downregulation in 5XFAD mouse hippocampus at 1200 ppm administered as rodent chow starting from 1.5 months and measured after 7 months by Nanostring analysis; type: functional, tissue-based; details: route po, time 5.5 months
[9] = Toxicity in wildtype mouse assessed as total number of arm entries at 1200 ppm administered as rodent chow for 10 to 24 weeks by Y-maze test (reference value: 14 to 35); details: in vivo, po, time 10-24 weeks
[10] = tested on: Mus musculus; experiment: Antialzheimer activity in 5XFAD mouse assessed as iron reactivity by measuring hemosiderin intensity of prussian blue staining in […] cortex at 1200 ppm administered as rodent chow starting from 1.5 months and measured after 7 months by confocal microscopic analysis (reference value: 0.1 to 4.791 a.u.); type: functional; details: route po, time 5.5 months, 4015 h
Procedure, shortened: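 Wild-type or 5xFAD mice fed PLX5622 (1200 ppm) in AIN-76A chow from 1.5 months of age, examined in 4- and 7-month-old cohorts. Brain sections stained with a Prussian blue kit per kit instructions to detect iron deposits (microbleeds).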

[11] = molecular target: CDK7/Cyclin H/MNAT1 (Homo sapiens, UniProt P50613); experiment: Inhibition of CDK7/CyclinH/MNAT1 (unknown origin); type: protein-complex assay
[12] = tested on: Mus musculus; experiment: Prevention of Dlgap1 gene downregulation in 5XFAD mouse hippocampus at 1200 ppm administered as rodent chow starting from 1.5 months and measured after 7 months by Nanostring analysis; type: functional, tissue-based; details: route po, time 5.5 months
[13] = molecular target: Serine/threonine-protein kinase N1 (Homo sapiens, UniProt Q16512); experiment: Inhibition of PKN1 (unknown origin)
[14] = Effect on Dusp5 gene expression in wildtype mouse hippocampus assessed as percent change in Reads Per kilo base per Million mapped reads at 1200 ppm administered as rodent chow starting from 1.5 months and measured after 7 months by RNA-Seq analysis (reference value: 75.632 to 114.605 %); type: functional; details: route po, time 5.5 months, 4015 h
[15] = molecular target: Casein kinase I isoform gamma-1 (Homo sapiens, UniProt Q9HCP0); experiment: Inhibition of CSNK1G1 (unknown origin)
[16] = Effect on Csf1r RPKM gene expression in 5XFAD mouse hippocampus at 1200 ppm administered as rodent chow starting from 1.5 months and measured after 7 months by RNA-Seq analysis (reference value: 33.840 to 41.629 RPKM); type: functional; details: route po, time 5.5 months, 4015 h
[17] = Prevention of Gls gene downregulation in 5XFAD mouse hippocampus assessed as percent change in Reads Per kilo base per Million mapped reads at 1200 ppm administered as rodent chow starting from 1.5 months and measured after 7 months by RNA-Seq analysis (reference value: 58.522 to 73.849 %); type: functional; details: route po, time 5.5 months, 4015 h
[18] = molecular target: CDK9/cyclin T1 (Homo sapiens, UniProt P50750); experiment: Inhibition of CDK9/CyclinT1 (unknown origin); type: protein-complex assay
[19] = Toxicity in wildtype mouse assessed as number of entries to perimeter zone at 1200 ppm administered as rodent chow for 10 to 24 weeks by Open field test (reference value: 20 to 64); details: in vivo, po, time 10-24 weeks
[20] = Drug concentration in 5XFAD mouse brain at 1200 ppm administered as rodent chow for 10 to 24 weeks; type: ADME, tissue-based; details: in vivo, po, time 10-24 weeks, read-out: Ct
Procedure, shortened: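 WT or 5xFAD mice were started at 1.5 months of age on PLX5622 formulated at 1200 ppm in AIN-76A chow, with control chow as comparison. Feeding ran for 10 or 24 weeks. Terminal plasma and brain drug levels were then measured. Groups were sex-balanced and compared by two-tailed independent t-test.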

Proto-oncogene tyrosine-protein kinase receptor Ret, sequence (P07949 29-1114 V804L limits assumed): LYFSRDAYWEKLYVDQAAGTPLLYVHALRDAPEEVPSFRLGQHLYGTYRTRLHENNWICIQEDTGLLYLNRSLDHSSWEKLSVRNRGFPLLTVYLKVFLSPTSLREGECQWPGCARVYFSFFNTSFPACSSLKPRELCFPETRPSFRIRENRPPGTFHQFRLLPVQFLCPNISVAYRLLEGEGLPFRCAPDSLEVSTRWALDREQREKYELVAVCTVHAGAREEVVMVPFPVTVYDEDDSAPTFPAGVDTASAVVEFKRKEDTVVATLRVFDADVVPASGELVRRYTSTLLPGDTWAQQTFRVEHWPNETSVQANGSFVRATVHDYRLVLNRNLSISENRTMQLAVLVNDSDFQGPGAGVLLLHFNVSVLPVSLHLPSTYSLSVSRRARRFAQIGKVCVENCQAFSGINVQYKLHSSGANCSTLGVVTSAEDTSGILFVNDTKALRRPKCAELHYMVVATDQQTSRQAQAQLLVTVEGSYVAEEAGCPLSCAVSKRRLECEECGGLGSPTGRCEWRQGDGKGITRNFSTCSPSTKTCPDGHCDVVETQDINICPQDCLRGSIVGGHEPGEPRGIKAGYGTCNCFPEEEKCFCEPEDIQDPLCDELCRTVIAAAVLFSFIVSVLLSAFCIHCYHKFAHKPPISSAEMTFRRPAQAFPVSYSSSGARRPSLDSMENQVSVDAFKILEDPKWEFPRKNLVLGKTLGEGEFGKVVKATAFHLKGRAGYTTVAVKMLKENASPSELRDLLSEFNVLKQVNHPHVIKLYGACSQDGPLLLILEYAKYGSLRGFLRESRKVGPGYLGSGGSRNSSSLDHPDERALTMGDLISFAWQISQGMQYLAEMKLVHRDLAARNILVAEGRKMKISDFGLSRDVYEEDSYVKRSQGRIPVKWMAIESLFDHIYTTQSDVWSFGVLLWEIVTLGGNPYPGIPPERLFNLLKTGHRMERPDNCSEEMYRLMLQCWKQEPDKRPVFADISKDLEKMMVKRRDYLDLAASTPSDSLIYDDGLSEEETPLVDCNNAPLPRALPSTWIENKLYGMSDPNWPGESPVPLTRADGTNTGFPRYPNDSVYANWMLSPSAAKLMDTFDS
Casein kinase I isoform gamma-1, sequence (Q9HCP0 whole entry, canonical isoform): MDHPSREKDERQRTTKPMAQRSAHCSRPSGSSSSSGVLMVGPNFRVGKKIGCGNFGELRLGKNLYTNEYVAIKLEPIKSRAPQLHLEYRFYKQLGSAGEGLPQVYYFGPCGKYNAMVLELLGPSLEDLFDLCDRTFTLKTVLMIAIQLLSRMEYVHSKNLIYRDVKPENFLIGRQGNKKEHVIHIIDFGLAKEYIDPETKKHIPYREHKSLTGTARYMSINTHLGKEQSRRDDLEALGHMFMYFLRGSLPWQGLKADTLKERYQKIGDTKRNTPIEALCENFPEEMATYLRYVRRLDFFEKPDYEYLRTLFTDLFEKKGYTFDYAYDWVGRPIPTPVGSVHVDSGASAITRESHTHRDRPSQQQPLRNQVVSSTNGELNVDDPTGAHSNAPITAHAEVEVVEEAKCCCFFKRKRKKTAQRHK
Serine/threonine-protein kinase N1, sequence (Q16512 whole entry): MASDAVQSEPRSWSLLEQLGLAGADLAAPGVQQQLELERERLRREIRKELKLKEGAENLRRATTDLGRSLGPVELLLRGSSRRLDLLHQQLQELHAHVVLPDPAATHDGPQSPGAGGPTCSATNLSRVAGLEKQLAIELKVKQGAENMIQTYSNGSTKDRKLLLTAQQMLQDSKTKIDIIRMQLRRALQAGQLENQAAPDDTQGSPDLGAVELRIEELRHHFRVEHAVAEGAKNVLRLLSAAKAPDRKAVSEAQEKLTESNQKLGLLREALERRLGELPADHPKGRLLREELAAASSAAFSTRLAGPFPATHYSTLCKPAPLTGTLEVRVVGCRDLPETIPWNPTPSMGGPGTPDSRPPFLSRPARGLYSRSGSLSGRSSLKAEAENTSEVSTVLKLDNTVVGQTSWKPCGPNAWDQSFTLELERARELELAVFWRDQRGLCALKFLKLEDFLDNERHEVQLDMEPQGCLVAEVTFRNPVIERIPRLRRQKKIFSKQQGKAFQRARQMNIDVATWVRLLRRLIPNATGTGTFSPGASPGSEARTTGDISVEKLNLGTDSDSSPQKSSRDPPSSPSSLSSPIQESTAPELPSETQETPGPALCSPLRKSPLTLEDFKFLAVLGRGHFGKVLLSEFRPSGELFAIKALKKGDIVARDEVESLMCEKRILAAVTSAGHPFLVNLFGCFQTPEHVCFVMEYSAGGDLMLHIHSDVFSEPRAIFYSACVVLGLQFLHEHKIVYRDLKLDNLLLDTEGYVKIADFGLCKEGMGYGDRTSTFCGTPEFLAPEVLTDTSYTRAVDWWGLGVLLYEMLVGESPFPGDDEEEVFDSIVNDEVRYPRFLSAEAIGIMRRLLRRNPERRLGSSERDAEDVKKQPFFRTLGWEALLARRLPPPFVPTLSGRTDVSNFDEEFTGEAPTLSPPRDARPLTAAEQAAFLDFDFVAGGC
CDK9/cyclin T1, sequence (O60563 whole entry): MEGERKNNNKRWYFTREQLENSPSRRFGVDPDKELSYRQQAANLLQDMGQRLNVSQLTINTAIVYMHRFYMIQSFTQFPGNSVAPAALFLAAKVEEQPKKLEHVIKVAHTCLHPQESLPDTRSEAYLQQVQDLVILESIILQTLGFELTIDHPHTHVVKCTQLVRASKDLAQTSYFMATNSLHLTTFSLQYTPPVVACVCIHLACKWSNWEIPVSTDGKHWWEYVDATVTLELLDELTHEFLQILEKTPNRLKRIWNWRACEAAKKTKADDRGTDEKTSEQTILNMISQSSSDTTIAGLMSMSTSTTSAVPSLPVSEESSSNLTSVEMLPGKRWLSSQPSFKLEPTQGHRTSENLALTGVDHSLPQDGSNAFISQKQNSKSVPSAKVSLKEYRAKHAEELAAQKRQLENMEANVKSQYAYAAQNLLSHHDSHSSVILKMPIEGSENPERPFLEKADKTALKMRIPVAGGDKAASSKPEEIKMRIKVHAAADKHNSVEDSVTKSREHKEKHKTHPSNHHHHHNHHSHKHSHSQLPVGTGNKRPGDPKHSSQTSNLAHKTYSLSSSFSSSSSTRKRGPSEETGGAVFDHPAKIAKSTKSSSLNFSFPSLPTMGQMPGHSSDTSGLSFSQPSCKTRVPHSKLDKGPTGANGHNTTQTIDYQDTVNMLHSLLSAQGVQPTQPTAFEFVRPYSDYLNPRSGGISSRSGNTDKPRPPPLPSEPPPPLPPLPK
CDK9/cyclin T1, sequence (P50750 whole entry): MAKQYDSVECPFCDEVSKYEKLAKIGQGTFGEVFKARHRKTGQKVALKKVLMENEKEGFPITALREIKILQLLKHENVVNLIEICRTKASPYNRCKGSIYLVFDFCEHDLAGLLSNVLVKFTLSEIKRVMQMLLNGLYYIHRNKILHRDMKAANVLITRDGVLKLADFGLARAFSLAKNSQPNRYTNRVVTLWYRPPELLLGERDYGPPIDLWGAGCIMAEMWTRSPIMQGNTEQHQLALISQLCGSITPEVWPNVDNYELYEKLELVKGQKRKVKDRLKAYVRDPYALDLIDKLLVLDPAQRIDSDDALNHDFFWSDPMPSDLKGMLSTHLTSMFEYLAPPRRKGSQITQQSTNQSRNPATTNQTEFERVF
cAMP-dependent protein kinase catalytic subunit PRKX, sequence (P51817 whole entry): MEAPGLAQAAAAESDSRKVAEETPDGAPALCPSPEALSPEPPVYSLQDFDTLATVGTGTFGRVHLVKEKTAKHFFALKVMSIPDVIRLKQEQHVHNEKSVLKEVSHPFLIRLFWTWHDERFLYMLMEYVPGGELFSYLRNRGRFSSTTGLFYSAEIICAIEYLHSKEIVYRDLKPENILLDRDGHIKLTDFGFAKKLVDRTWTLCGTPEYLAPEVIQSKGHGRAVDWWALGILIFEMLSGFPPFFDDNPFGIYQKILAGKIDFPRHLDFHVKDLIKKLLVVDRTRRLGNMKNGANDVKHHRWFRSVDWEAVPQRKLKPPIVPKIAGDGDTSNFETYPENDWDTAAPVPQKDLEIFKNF
Tyrosine-protein kinase Lyn, sequence (P07948 whole entry): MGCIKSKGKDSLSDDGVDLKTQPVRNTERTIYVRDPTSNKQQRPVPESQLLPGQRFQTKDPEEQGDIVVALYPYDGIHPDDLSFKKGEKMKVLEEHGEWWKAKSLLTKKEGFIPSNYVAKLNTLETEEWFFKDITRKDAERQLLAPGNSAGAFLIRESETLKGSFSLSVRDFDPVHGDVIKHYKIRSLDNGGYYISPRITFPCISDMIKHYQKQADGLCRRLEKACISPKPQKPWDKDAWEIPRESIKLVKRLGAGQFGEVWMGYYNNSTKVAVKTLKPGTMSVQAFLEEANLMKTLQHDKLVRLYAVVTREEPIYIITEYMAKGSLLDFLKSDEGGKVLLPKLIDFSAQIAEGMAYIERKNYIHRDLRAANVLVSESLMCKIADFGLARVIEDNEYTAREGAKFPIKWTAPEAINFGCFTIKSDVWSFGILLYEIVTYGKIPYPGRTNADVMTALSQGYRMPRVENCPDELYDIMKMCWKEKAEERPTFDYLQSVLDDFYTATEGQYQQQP

Compound: FC(F)(F)c1ccc(CNc2ccc(Cc3c[nH]c4ncc(Cl)cc34)cn2)cn1 [PEXIDARTINIB]
- concentration at 2555 h [1]: 15 µM

Compound: COc1ncc(F)cc1CNc1ccc(Cc2c[nH]c3ncc(C)cc23)c(F)n1 [PLX-5622]
- IC50 [2]: > 1000 nM
- Activity [3]: 91.327%
- IC50 [4]: > 1000 nM
- IC50 [5]: > 1000 nM
- Activity [6]: 0 RPKM
- Kp at 336 h [7]: 0.22
- Activity [8]: Active
- Activity [9]: 14
- Flu intensity [10]: 2.499 a.u.
- IC50 [11]: > 1000 nM
- Activity [12]: Active
- IC50 [13]: > 1000 nM
- Activity [14]: 94.671%
- IC50 [15]: > 1000 nM
- Activity [16]: 3.234 RPKM
- Activity [17]: 77.958%
- IC50 [18]: > 1000 nM
- Activity [19]: 13
- concentration [20]: 3.47 µM
